Screening results from PubChem.
procasp7 counter = activates human procaspase-7, counter-screen for procaspase-3 activators. P55210. recombinant procaspase-7, Ac-DEVD-pNA absorbance 405 nm; D23A/D198A/D206A triple mutant, cannot self-cleave; scale: DMSO 0, 5 µM enzyme 100. activation, % at 8.5 µM. 0.093% of 330,000 active. AID 463210;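 active = percent activation above the screen-wide mean plus 3 SD, cut at about 25% in these data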
Target sequence (P55210 whole entry D23A/D198A/D206A): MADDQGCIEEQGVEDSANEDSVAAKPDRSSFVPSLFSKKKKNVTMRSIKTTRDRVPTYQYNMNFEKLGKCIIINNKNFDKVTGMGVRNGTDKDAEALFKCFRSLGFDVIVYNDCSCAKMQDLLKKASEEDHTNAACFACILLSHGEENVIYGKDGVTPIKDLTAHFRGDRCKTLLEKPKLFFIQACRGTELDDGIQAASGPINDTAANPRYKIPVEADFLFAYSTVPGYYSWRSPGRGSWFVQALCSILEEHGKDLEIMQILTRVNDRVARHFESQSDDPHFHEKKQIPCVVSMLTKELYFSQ
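Assay system: Uncleavable procaspase-7 mutant enzyme / Input: 2 µM procaspase-7 mutant as dispensed / Dosing: single nominal 8.5 µM compound dose, 0.8% DMSO final / Timing: 1 h enzyme–compound preincubation and 2 h substrate reaction, both 25 °C / Detection: p-Nitroaniline absorbance at 405 nm, read at 0 and 120 min / Replication: singlicate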
FXN GAA850 act = frataxin GAA850 promoter activation; HEK293 lucGAA850 FXN promoter luciferase reporter, 24 h; percent of 10 µM SAHA response; activation, % at 6 µM; 0.56% of 360,000 active; AID 540364;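 active = activation above the average of all compounds screened plus 3 SD, cutoff fixed separately per campaign, cut at about 7.5% in these data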;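 note: 0% = DMSO wells and 100% = 10 µM SAHA wells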
proCasp3 act = activates human procaspase-3 | P42574 | recombinant procaspase-3 D3A, Ac-DEVD-pNA absorbance 405 nm | activation, % at 8.5 µM | AID 463141 | 0.11% of 330,000 active;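 active = activation above the mean of all tested compounds plus 3 SD, cut at about 21% in these data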;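 note: 0% = DMSO alone and 100% = DMSO wells spiked with extra 5 µM PC-3 D3A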
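System: Procaspase-3 D3A mutant. Medium: Zinc-free 300 mM NaCl, 50 mM HEPES, 0.01% Triton X-100. Schedule: 1 h preincubation plus 2 h reaction at 25 °C. Measured by: 405 nm absorbance of p-nitroaniline, reads at 0 and 120 min. Read-out: percent activation relative to control range.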
GAA30 FXN cntr = counter-screen for GAA850 frataxin promoter activators: GAA30 promoter activation; shares compounds with FXN GAA850 act; HEK293 lucGAA30 FXN promoter luciferase, 24 h; DMSO = 0%, 5 µM ipriflavone = 100%; activation, % at 6 µM; 66% of 1,900 active;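 active = mean activation above the mean of solvent-only control wells plus 3 SD, cut at about 22% in these data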;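 note: counterscreen of GAA850 promoter hits where activity marks nonselective or luminescence artifacts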
GAA850 confirm = GAA850 FXN promoter activation confirmation | activation, % at 6 µM | AID 588351 | 86% of 1,900 active | shares compounds with FXN GAA850 act | HEK293 lucGAA850 FXN promoter luciferase reporter, 24 h; 100% = activation by SAHA;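 active = mean activation above a set limit taken from the primary screen, cut at about 8% in these data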;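 note: 0% = DMSO wells and 100% = 10 µM SAHA wells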
Starred values were filed as active, the others as inactive; / = no result shown. Compounds with a hit are over-represented: about 0.7% of the library has one in this group of screens.

SMILES | procasp7 counter | FXN GAA850 act | proCasp3 act | GAA30 FXN cntr | GAA850 confirm
O=C1c2ccccc2C(=O)N1Nc1ccccc1 | -8 | -1 | -3 | / | /
Cc1ccc(NN2C(=O)C=C(c3ccccc3)C2=O)cc1 | / | 10.0* | / | 32* | 28*
CCOC(=O)c1sc(-c2ccc(OC)cc2)cc1N | 4 | 9.7* | -2 | 109* | 30*
Cc1nc(N2N=C(c3ccc(Cl)cc3)CC2c2ccco2)sc1C(=O)N(C)C (stereo unspecified) | -28 | 11* | -18 | 26* | 22*
COC(=O)c1ccc(NC(=S)Nc2ccccn2)cc1 | 9 | 7 | -6 | / | /
CCOC(=O)c1sc(-c2ccccc2)cc1N | -7 | 8.9* | -5 | 87* | 23*
COc1ccc(NC(=S)Nc2ccccn2)cc1 | -12 | 8.3* | 1 | 109* | 32*
CCc1cccc(OCC(=O)Nc2cc(S(=O)(=O)N3CCOCC3)ccc2N2CCCC2)c1 | -4 | 1 | 10 | / | /
CN(C)S(=O)(=O)c1cccc(NC(=O)C2CCCN(C(=O)c3ccc(Cl)cc3)C2)c1 (stereo unspecified) | / | 1 | / | / | /
CC(C)N(C(=O)Cn1cc(S(=O)(=O)CC(=O)NCc2ccc(F)cc2)c2ccccc21)C(C)C | 11 | -4 | 4 | / | /
CCOc1c(CNCCCSc2nc(C)cc(C)n2)cccc1OC | -9 | -3 | 8 | / | /
CCOC(=O)c1sc(-c2ccc(F)cc2)cc1N | -11 | 7 | 7 | / | /
O=C(/C=C/c1ccco1)N1CCc2ccccc21 | -23 | 2 | -5 | / | /
CC(=O)N1N=C(c2ccc(Cl)cc2)CC1c1ccco1 (stereo unspecified) | 7 | 2 | 2 | / | /
O=C(Cc1cccc(NC(=O)C2CCN(C(=O)C3CCCCC3)CC2)c1)Nc1cccc(C(=O)N2CCCCC2)c1 | / | 0 | / | / | /
CSC(=S)NN=C(C)c1cccc(C)n1 | / | 16* | / | -115 | -34
CCOC(=O)c1cc(-c2ccccc2)sc1N | -10 | 5 | -15 | / | /
O=C(CN1C(=O)NC2(CCCc3ccccc32)C1=O)c1ccc(Br)cc1 (stereo unspecified) | -7 | 0 | 0 | / | /
CC(=NNC(=S)N1CCCCC1)c1cccc(C)n1 | / | 2 | / | / | /
Cc1ccc(/C=C/C(=O)N2CCc3ccccc32)o1 | -28 | 11* | -33 | 116* | 37*
